Laboratory results: PubChem BioAssay
Calls of active or inactive are those of the source. Unless noted, no stated cut-off is given here; in the data, active means inhibition above about 30%; inactive means the rest.

Key:
[1] = Her2 expression decrease, cell viability multiplex – SKBR3 breast tumor cells, AlphaScreen, ATP viability, primary screen (AID 461;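 active means Her2 level under about 52% in both replicate screens, with viability over 70% of control, limit read from the data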;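 on Her2 level: lower value means less Her2 protein in the cells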;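 on viability: percent of carrier control wells set as 100% viability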); details: SKBR3 Her2 protein level, 18-24 h, measured here: SKBR3 viability, ATP luminescence, at 10 µM
[2] = molecular target: Receptor tyrosine-protein kinase erbB-2 (Homo sapiens) (UniProt P04626); test: as above; details: 18-24 h, at 10 µM, stronger effect = lower value
Receptor tyrosine-protein kinase erbB-2 (Homo sapiens), sequence (P04626 whole entry, looked up): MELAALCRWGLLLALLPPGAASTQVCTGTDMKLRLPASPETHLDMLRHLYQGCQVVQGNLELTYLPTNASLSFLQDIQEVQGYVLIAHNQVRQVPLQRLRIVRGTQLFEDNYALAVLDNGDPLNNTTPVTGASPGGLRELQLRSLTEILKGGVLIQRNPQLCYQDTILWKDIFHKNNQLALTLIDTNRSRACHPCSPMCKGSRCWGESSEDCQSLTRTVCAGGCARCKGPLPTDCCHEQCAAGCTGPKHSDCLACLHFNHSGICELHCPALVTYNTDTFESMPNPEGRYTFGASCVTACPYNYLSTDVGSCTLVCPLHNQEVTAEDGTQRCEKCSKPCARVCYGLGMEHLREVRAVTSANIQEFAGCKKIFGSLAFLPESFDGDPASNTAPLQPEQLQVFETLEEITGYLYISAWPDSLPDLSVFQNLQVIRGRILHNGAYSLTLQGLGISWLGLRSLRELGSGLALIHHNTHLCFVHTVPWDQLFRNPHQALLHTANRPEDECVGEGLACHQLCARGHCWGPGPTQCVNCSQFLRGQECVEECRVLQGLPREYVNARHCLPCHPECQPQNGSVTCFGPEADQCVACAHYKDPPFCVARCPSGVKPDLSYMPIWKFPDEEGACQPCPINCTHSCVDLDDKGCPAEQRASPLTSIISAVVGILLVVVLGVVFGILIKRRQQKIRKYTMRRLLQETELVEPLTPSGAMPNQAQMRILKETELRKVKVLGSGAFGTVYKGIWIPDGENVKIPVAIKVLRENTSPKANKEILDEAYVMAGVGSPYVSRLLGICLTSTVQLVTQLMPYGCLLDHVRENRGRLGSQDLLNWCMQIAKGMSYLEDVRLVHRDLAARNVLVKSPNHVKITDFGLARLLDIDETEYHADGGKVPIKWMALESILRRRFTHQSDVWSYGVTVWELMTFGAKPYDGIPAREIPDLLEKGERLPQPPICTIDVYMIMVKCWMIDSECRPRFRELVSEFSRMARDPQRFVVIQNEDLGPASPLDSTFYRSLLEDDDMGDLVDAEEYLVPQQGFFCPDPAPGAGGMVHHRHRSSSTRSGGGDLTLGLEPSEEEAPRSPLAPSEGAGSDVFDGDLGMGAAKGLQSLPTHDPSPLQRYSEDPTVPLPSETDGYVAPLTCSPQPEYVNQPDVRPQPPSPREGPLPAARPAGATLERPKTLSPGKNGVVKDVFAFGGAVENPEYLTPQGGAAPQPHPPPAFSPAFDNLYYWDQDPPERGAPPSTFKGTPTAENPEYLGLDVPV

[3] = reduced viability of SK-BR-3 breast cancer cells – cell-based, 24 h, human, pilot screen (AID 572;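 active means viability at or below 10% of carrier control in both of two separate runs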;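 further: compound exposure lasted between 18 and 24 h rather than exactly 24 h; 100% = carrier-treated control wells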); details: SK-BR-3 viability, CellTiter-Glo luminescence, at 10 µM, stronger effect = lower value
[4] = HUVEC growth inhibition – cell-based, human, primary screen (AID 575;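 active means viability at or below 30% in both replicate assays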;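 further: 100% = median of untreated cell wells with 0.1% DMSO on each plate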); details: HUVEC proliferation, CellTiter-Glo luminescence, 72 h; at 10 µM; stronger effect = lower value
In short: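 Test system – primary HUVEC, no more than 12 passages · Dosing – one dose, 10 µM final, 0.1% DMSO · Times – 72 h treatment at 37 °C · Measured by – ATP-based CellTiter-Glo luminescent read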

[5] = H69AR cell proliferation blockers – human, duplicate replicates, primary screen (AID 580;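 active means viability at or under a set limit in both replicates, limit being median viability minus 3 SD, cut at about 48% in these data, passing the limit was not always enough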;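 further: 100% = mean luminescence of untreated wells and 0% = no signal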); details: H69AR lung tumor cells viability, ATP luminescence, 72 h; at 10 µM; stronger effect = lower value
[6] = MRP1 drug-resistance reversers in H69AR cells – cell-based, doxorubicin co-treatment, pilot screen (AID 601;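 active means viability loss from added drug above about 55%, and viability with drug at most 40%, in both replicates, limit read from the data, passing the limit was not always enough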); details: CellTiter-Glo, 72 h, at 10 µM; for differential viability (reversal): stronger effect = higher value
[7] = yeast transport mutant growth inhibition pilot in 384-well plates, post-Golgi transport modulator project (AID 636; in the data active means inhibition above about 31%); details: absorbance 615 nm, about 18 h, stronger effect = higher value
[8] = growth suppression of yeast trafficking mutant, preliminary HTS, modulators of trafficking downstream of Golgi apparatus project, 1536-format plate, OD 615 nm (AID 637); details: yeast transport mutant growth, absorbance 615 nm, 18 h; stronger effect = higher value
[9] = H69AR cells + 2 uM doxorubicin, measured here: viability with 2 uM doxorubicin, stronger effect = lower value
[10] = H69AR cells, compound alone cytotoxicity

Structure (SMILES) | viability [1] [%] | Her2 level [2] | viability [3] | viability [4] | viability [5] | differential viability (reversal) ([6]; H69AR cells + 2 uM doxorubicin) | viability [6, 9] [%] | viability [6, 10] [%] | inhibition [7] | inhibition [8]
CCOC(=O)Cn1c(N2CCOCC2)nc2c1c(=O)[nH]c(=O)n2C | 106 | 85.5% (inactive) | 106% (inactive) | 89.7% (inactive) | 88.1% (inactive) | -0.31% (inactive) | 88.4 | 88.1 | -3.95% (inactive) | -6.83% (inactive)
COc1cccc(-c2nnc(SCC(=O)N3CCCc4ccccc43)o2)c1 | 93.5 | 87.5% (inactive) | 93.5% (inactive) | 60.4% (inactive) | 90.6% (inactive) | 4.79% (inactive) | 85.8 | 90.6 | -4.61% (inactive) | -3.33% (inactive)
CN1CC[n+]2cnc3ccccc3c21 | 100 | 92% (inactive) | 100% (inactive) | 108% (inactive) | 97.3% (inactive) | 8.2% (inactive) | 89.1 | 97.3 | -2.24% (inactive) | 6.23% (inactive)
CC(O)c1c(OCc2ccccc2)ncnc1OCc1ccccc1 (stereo not given) | 83.5 | 82.5% (inactive) | 83.5% (inactive) | 59.5% (inactive) | 93.8% (inactive) | 14.6% (inactive) | 79.3 | 93.8 | -2.73% (inactive) | 1.48% (inactive)
CC(C)CC(=O)Nc1ccccc1-c1nnn(CC(=O)N2CCOCC2)n1 | 102 | 92% (inactive) | 102% (inactive) | 87.8% (inactive) | 86.8% (inactive) | -1.72% (inactive) | 88.5 | 86.8 | -5.87% (inactive) | -1.77% (inactive)
COc1ccc(NC(=O)CCc2nc(-c3ccccc3F)no2)cc1 | 115 | 99% (inactive) | 115% (inactive) | 91.9% (inactive) | 93.6% (inactive) | 4.53% (inactive) | 89.1 | 93.6 | -0.26% (inactive) | -0.66% (inactive)
C=CCn1c(-c2ccccc2)c[nH]c1=S | 91 | 92.5% (inactive) | 91% (inactive) | 114% (inactive) | 99.9% (inactive) | 22.4% (inactive) | 77.5 | 99.9 | -5.84% (inactive) | 0.16% (inactive)
Cc1nc2ccccc2cc1C(=O)NCc1ccco1 | 130 | 90% (inactive) | 130% (inactive) | 91.3% (inactive) | 93.3% (inactive) | 8.23% (inactive) | 85.1 | 93.3 | -4.93% (inactive) | 7.42% (inactive)
O=C(c1cc2n(n1)C(C(F)(F)F)CC(c1ccc(Cl)cc1)N2)N1CCCC1 (stereo not given) | 86.5 | 68% (inactive) | 86.5% (inactive) | 82.1% (inactive) | 90.9% (inactive) | -0.385% (inactive) | 91.3 | 90.9 | -6.84% (inactive) | 3.17% (inactive)
O=C(CNS(=O)(=O)c1ccc(Br)s1)N1CCN(c2ncccn2)CC1 | 98.5 | 116% (inactive) | 98.5% (inactive) | 122% (inactive) | 94.6% (inactive) | -4.04% (inactive) | 98.7 | 94.6 | -4.87% (inactive) | -1.31% (inactive)
O=C(OCc1nnc(-c2ccccc2)o1)c1ccc2ccccc2n1 | 106 | 116% (inactive) | 106% (inactive) | 100% (inactive) | 89.4% (inactive) | -0.715% (inactive) | 90.1 | 89.4 | 3.15% (inactive) | 23.2% (inactive)
COc1ccc(C(CNC(=O)CN2C(=O)NC3(CC(C)CC(C)(C)C3)C2=O)N2CCOCC2)cc1 (stereo not given) | 94.5 | 108% (inactive) | 94.5% (inactive) | 90.4% (inactive) | 90.5% (inactive) | 1.81% (inactive) | 88.7 | 90.5 | -5.73% (inactive) | -2.62% (inactive)
CN(C1CCCCC1)S(=O)(=O)c1ccc(NC(=O)c2ccco2)cc1 | 91.5 | 91.5% (inactive) | 91.5% (inactive) | 80.4% (inactive) | 99.3% (inactive) | 4.14% (inactive) | 95.1 | 99.3 | -5.26% (inactive) | -0.67% (inactive)
Cc1ccc(S(=O)(=O)N2CCC(C(=O)N[C@@H](Cc3ccccc3)C(=O)O)CC2)cc1 | 104 | 174% (inactive) | 104% (inactive) | 108% (inactive) | 86.9% (inactive) | 9.85% (inactive) | 77.1 | 86.9 | -4.27% (inactive) | -6.13% (inactive)
CC1(C)CC(=O)C(C=NCCc2ccc(S(N)(=O)=O)cc2)=C(O)C1 | 116 | 95% (inactive) | 116% (inactive) | 98.7% (inactive) | 88% (inactive) | -2.06% (inactive) | 90 | 88 | -6.13% (inactive) | -2.3% (inactive)
O=S(=O)(NCC1CCCO1)c1cccc(C(F)(F)F)c1 (stereo not given) | 97 | 93.5% (inactive) | 97% (inactive) | 95.1% (inactive) | 95.1% (inactive) | 6.7% (inactive) | 88.4 | 95.1 | -0.66% (inactive) | -5.64% (inactive)

Structure (SMILES) | viability [1] [%] | Her2 level [2] | viability [3] | viability [4] | viability [5] | differential viability (reversal) ([6]; H69AR cells + 2 uM doxorubicin) | viability [6, 9] [%] | viability [6, 10] [%] | inhibition [7] | inhibition [8]
C=CCC(NCc1ccco1)c1ccc(OC)cc1OC (stereo not given) | 96 | 98.5% (inactive) | 96% (inactive) | 99.1% (inactive) | 93% (inactive) | 7.67% (inactive) | 85.3 | 93 | -4.08% (inactive) | 0.36% (inactive)
COc1ccc(CCn2c(=N)c(C#N)cc3c(=O)n4ccccc4nc32)cc1 | 95 | 84.5% (inactive) | 95% (inactive) | 79.7% (inactive) | 65.2% (inactive) | 2.31% (inactive) | 62.9 | 65.2 | -8.78% (inactive) | 5.17% (inactive)
CCOC(=O)c1c(NC(=O)OC)sc(C(=O)N(C)C)c1C | 109 | 94.5% (inactive) | 109% (inactive) | 112% (inactive) | 108% (inactive) | 20% (inactive) | 87.9 | 108 | -6.89% (inactive) | -4% (inactive)
CC(=O)N1CCC(N(C(=O)Nc2ccc(C)c(C)c2)C2CCCC2)CC1 | 92 | 102% (inactive) | 92% (inactive) | 90.4% (inactive) | 85.6% (inactive) | -3.42% (inactive) | 89.1 | 85.6 | -1.54% (inactive) | -5.33% (inactive)
Clc1cc2c(c(Cn3cnc4ccccc43)c1)OCOC2 | 109 | 106% (inactive) | 109% (inactive) | 87.8% (inactive) | 98% (inactive) | 6.4% (inactive) | 91.6 | 98 | -3.33% (inactive) | -5.57% (inactive)
CC1(C)CC(=O)C(C=Nc2ccc3c(c2)OCO3)=C(O)C1 | 114 | 113% (inactive) | 114% (inactive) | 79.2% (inactive) | 75.5% (inactive) | -27.7% (inactive) | 103 | 75.5 | 0% (inactive) | -4.33% (inactive)
CCn1c(=N)n(CC(O)c2ccco2)c2ccccc21 (stereo not given) | 94.5 | 119% (inactive) | 94.5% (inactive) | 116% (inactive) | 90.4% (inactive) | 10.3% (inactive) | 80.1 | 90.4 | -4.49% (inactive) | 4.67% (inactive)
O=C(Nc1ccc(N2CCOCC2)cc1)c1cccc(S(=O)(=O)N2CCCC2)c1 | 88.5 | 85% (inactive) | 88.5% (inactive) | 96.8% (inactive) | 98.4% (inactive) | 5.26% (inactive) | 93.1 | 98.4 | -5% (inactive) | -2% (inactive)
CN(C)C(=O)N1CCC(C(=O)NC2CCCCCCC2)CC1 | 90 | 112% (inactive) | 90% (inactive) | 105% (inactive) | 92.9% (inactive) | -1.97% (inactive) | 94.8 | 92.9 | -3.21% (inactive) | 7% (inactive)
O=C(NC1=NCCS1)NC12CC3CC(CC(C3)C1)C2 | 111 | 106% (inactive) | 111% (inactive) | 98.4% (inactive) | 93% (inactive) | 4.27% (inactive) | 88.7 | 93 | -4.53% (inactive) | 5.08% (inactive)
O=C(NCCc1ccccn1)c1ccc(COc2ccccc2)o1 | 80 | 100% (inactive) | 80% (inactive) | 103% (inactive) | 102% (inactive) | 6.97% (inactive) | 95.3 | 102 | -2.99% (inactive) | 0.33% (inactive)
COc1ccc(-c2cc(C(F)(F)F)nc(SCCC(=O)N3CCOCC3)n2)cc1 | 116 | 90.5% (inactive) | 116% (inactive) | 94.1% (inactive) | 90% (inactive) | 3.6% (inactive) | 86.4 | 90 | -1.71% (inactive) | 2.46% (inactive)
CCCOc1ccc(C2c3c(oc4ccccc4c3=O)C(=O)N2CCCN2CCOCC2)cc1 (stereo not given) | 84.5 | 77.5% (inactive) | 84.5% (inactive) | 90.3% (inactive) | 71.6% (inactive) | 0.68% (inactive) | 71 | 71.6 | -3.73% (inactive) | -4.26% (inactive)
CCCn1c(N)c(C(=O)CSc2nnc(Cc3ccccc3)o2)c(=O)n(C)c1=O | 104 | 90.5% (inactive) | 104% (inactive) | 75.2% (inactive) | 84.6% (inactive) | -13.6% (inactive) | 98.2 | 84.6 | 0.65% (inactive) | 3.93% (inactive)
CCN1CCN(CCCNC(=O)C2c3ccccc3C(=O)N(C)C2c2ccc(OC)cc2)CC1 (stereo not given) | 102 | 99% (inactive) | 102% (inactive) | 95.9% (inactive) | 110% (inactive) | 16.8% (inactive) | 93.2 | 110 | -1.64% (inactive) | -0.79% (inactive)
